Assays:
Type in all cases: ADME, organism-based
Parameters in all cases: dose 16 mg/kg, route intravenous
Settings in all cases: in vivo; call rule not given here
[1] = Drug uptake in Wistar rat kidney proximal tubule S2 obtained after tissue digestion with 0.04% protease digestion for 2 hrs mins at 4 or 16 mg/kg, iv after 12 hrs post dose by light-microscopic immunocytochemistry
Procedure, shortened: (§1)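 Male Wistar rats (200–250 g) received a single tail-vein gentamicin dose (3 per time group), with saline-injected rats as controls. Under pentobarbital, rats were perfused with PBS, then 2% glutaraldehyde in 10 mM phosphate (pH 7.2), and kidneys postfixed overnight at 4°C. Paraffin sections (5 μm) were treated with 6% H₂O₂, 1.0% NaBH₄ and 1 N HCl, then protease at 30°C. Staining used rabbit anti-GM serum 1:5,000 (overnight, 4°C), then HRP anti-rabbit IgG with DAB.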

[2] = Drug uptake in Wistar rat kidney proximal tubule S1 obtained after tissue digestion with 0.04% protease digestion for 2 hrs mins at 4 or 16 mg/kg, iv after 12 hrs post dose by light-microscopic immunocytochemistry; procedure, shortened: as §1
[3] = Drug uptake in Wistar rat kidney proximal tubule […] cells obtained after tissue digestion with 0.04% protease digestion for 15 mins at 4 or 16 mg/kg, iv after 12 hrs post dose by light-microscopic immunocytochemistry; procedure, shortened: as §1
[4] = Drug uptake in Wistar rat kidney collecting duct cells obtained after tissue digestion with 0.04% protease digestion for 15 mins at 4 or 16 mg/kg, iv after 12 hrs post dose by light-microscopic immunocytochemistry; procedure, shortened: as §1
[5] = Drug uptake in cytoplasm of Wistar rat kidney distal tubule cells obtained after tissue digestion with 0.04% protease digestion for 15 mins at 4 or 16 mg/kg, iv after 12 hrs post dose by light-microscopic immunocytochemistry; procedure, shortened: as §1
[6] = Drug uptake in Wistar rat Kidney endothelium cells obtained after tissue digestion with 0.04% protease digestion for 2 hrs mins at 4 or 16 mg/kg, iv after 1 hrs post dose by light-microscopic immunocytochemistry; procedure, shortened: as §1
[7] = Drug uptake in Wistar rat Kidney endothelium cells obtained after tissue digestion with 0.04% protease digestion for 15 mins to 60 mins at 4 or 16 mg/kg, iv after 1 hrs post dose by light-microscopic immunocytochemistry; procedure, shortened: as §1
[8] = Drug uptake in Wistar rat Kidney endothelium cells obtained after tissue digestion with 0.04% protease digestion for 15 mins to 2 hrs mins at 4 or 16 mg/kg, iv after 12 hrs post dose by light-microscopic immunocytochemistry; procedure, shortened: as §1
[9] = Drug uptake in Wistar rat Kidney glomeruli cells obtained after tissue digestion with 0.04% protease digestion for 15 mins to 2 hrs mins at 4 or 16 mg/kg, iv after 12 hrs post dose by light-microscopic immunocytochemistry; procedure, shortened: as §1
[10] = Drug uptake in Wistar rat Kidney Henle's loop cells obtained after tissue digestion with 0.04% protease digestion for 15 mins to 2 hrs mins at 4 or 16 mg/kg, iv after 12 hrs post dose by light-microscopic immunocytochemistry; procedure, shortened: as §1
[11] = Drug uptake in Wistar rat kidney collecting duct cells obtained after tissue digestion with 0.04% protease digestion for 30 mins at 4 or 16 mg/kg, iv after 12 hrs post dose by light-microscopic immunocytochemistry; procedure, shortened: as §1
[12] = Drug uptake in Wistar rat kidney collecting duct cells obtained after tissue digestion with 0.04% protease digestion for 2 hrs at 4 or 16 mg/kg, iv after 12 hrs post dose by light-microscopic immunocytochemistry; procedure, shortened: as §1
[13] = Drug uptake in cytoplasm of Wistar rat kidney distal tubule cells obtained after tissue digestion with 0.04% protease digestion for 2 hrs at 4 or 16 mg/kg, iv after 12 hrs post dose by light-microscopic immunocytochemistry; procedure, shortened: as §1
[14] = Drug uptake in nuclei of Wistar rat kidney distal tubule cells obtained after tissue digestion with 0.04% protease digestion for 15 mins at 4 or 16 mg/kg, iv after 12 hrs post dose by light-microscopic immunocytochemistry; procedure, shortened: as §1

GENTAMICIN
Drug uptake [1]: Active | Drug uptake [2]: Active | Drug uptake [3]: Not Active | Drug uptake [4]: Active | Drug uptake [5]: Active | Drug uptake [6]: Not Active | Drug uptake [7]: Active | Drug uptake [8]: Not Active | Drug uptake [9]: Not Active | Drug uptake [10]: Not Active | Drug uptake [11]: Active | Drug uptake [12]: Not Active | Drug uptake [13]: Not Active | Drug uptake [14]: Active

From ChEMBL document CHEMBL1671656, “Light-microscopic immunocytochemistry for gentamicin and its use for studying uptake of the drug in kidney” (Antimicrob Agents Chemother, 2009)
